Assay outcomes: PubChem BioAssay, several laboratories
In the library only some 4.1% were active in any assay of this set; here they are far more common.
KCC2 mod: KCC2 cotransporter modulators, thallium flux, primary screen, cell-based, HEK293 KCC2, FluoZin-2 fluorescence, MLSMR; KCC2 cells, thallium flux FluoZin-2 fluorescence; Solute carrier family 12 member 5 (Homo sapiens), Q9H2X9; B-score of Tl+ flux slope (higher = more flux/activation; lower = inhibition) at 10 µM; 190,000 compounds, 2.2% hits; AID 1456, 2008;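 active = thallium flux slope and its plate-corrected score both differing from the plate sample mean at a set confidence after two filtering rounds, in either direction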;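 note: slope of fluorescence scaled to starting intensity during 10 to 20 s after thallium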
KCNQ1 inh: inhibitors of human KCNQ1 channel, primary screen, cell-based, thallium flux, high-throughput | B-score at 10 µM | CHO-K1 KCNQ1, FluxOR thallium flux fluorescence; active compounds read high | 310,000 compounds, 1.3% hits | Potassium voltage-gated channel subfamily KQT member 1 (Homo sapiens), P51787 | AID 2642, 2010;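 active = compounds whose thallium flux B-score, printed positive for inhibition, exceeds three library SD while starting fluorescence stays within three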;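 note: channel opened by potassium depolarization with thallium stimulus after 20 min compound exposure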
KCNQ1 act: potentiators or activators of KCNQ1 channel, primary screen, cell-based, thallium flux, high-throughput. CHO-K1 KCNQ1, thallium flux FluxOR fluorescence; active compounds read high. B-score at 10 µM. Potassium voltage-gated channel subfamily KQT member 1 (Homo sapiens), P51787. 310,000 compounds, 0.35% hits;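 active = fluorescence ratio B-score, a plate-corrected score, at least three library SD, with initial intensity B-score within 5 SD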
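Assay system: CHO-K1 cells stably expressing KCNQ1. Medium: assay buffer for compound exposure, DMSO matched across wells. Timing: 37 °C overnight plating, 90-min dark dye load, 20-min compound pretreatment. Signal: kinetic FluxOR fluorescence, 10 s baseline plus 110 s post-stimulus.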
KCNK3 block: human KCNK3 channel inhibitors, primary screen, CHO cells, FluxOR thallium flux, B-score. FluxOR fluorescence; active compounds read low. B-score at 10 µM. 340,000 compounds, 0.84% hits. AID 602410, 2012;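 active = B-score under library mean minus 4 SD, starting fluorescence ratio at most library mean plus 5 SD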;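 note: more negative B-score means stronger inhibition of thallium flux through KCNK3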
Target sequence (O14649 whole entry, looked up): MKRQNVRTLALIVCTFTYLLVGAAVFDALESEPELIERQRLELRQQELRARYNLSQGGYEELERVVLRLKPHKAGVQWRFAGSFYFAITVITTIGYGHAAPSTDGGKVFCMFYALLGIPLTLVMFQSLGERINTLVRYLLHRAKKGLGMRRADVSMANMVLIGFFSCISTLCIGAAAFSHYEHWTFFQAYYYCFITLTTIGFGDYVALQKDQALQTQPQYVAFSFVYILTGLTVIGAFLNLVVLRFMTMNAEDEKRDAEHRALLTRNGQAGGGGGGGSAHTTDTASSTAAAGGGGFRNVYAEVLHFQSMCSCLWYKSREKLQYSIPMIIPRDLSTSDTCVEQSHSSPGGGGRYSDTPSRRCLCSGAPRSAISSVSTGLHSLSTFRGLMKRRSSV
hERG rescue: hERG rescue from dofetilide block, primary screen, cell-based, CHO-hERG, FluxOR thallium flux, dofetilide IC70; Voltage-gated inwardly rectifying potassium channel KCNH2 (Homo sapiens), Q12809; dofetilide IC70 present; activation (rescue from dofetilide block), less the hit threshold, % at 10 µM; 310,000 compounds, 0.51% hits; AID 1511, 2009;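 active = activation above the mean of controls blocked by dofetilide plus 5 SD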;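 note: thallium influx through hERG after potassium depolarization seen as dye fluorescence rise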
KCNK9 inh: KCNK9 potassium channel inhibitors, primary screen, HEK293 cells, thallium flux. FluxOR thallium flux fluorescence; active compounds read low. B-score at 10 µM. 310,000 compounds, 1.2% hits. AID 488922, 2010;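 active = ratio B-score over 3 SD below the library mean, with starting fluorescence within 5 SD of its mean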;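 note: negative B-score means less thallium flux so channel inhibition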
Target sequence (Q9NPC2 whole entry, looked up): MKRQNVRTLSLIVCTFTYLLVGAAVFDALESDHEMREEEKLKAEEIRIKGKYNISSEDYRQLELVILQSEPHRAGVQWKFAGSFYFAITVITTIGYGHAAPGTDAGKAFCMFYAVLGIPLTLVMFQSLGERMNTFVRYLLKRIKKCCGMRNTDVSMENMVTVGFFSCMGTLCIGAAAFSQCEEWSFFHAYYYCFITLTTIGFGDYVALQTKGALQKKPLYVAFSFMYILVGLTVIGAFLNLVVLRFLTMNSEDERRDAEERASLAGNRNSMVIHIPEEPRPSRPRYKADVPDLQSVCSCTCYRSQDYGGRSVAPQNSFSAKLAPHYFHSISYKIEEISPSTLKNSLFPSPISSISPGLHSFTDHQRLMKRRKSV
KCNK3 confirm: retest of human KCNK3 channel inhibitors, confirmation, CHO cells, FluxOR thallium flux, triplicate | shares compounds with KCNK3 block | FluxOR fluorescence; 0% buffer, 100% carvedilol maximal block | ratio percent of control, % at 10 µM | 2,400 compounds, 99% hits;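 active = ratio percent of control, averaged over triplicates, above buffer control mean plus 5 SD, cut at about 64% in these data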;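 note: ratio is the fluorescence rise from min to max over baseline after thallium stimulus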
KCNK3 uninduced: thallium flux inhibition in non-induced cells, primary screen, counter-screen for KCNK3 inhibitor project, cell-based, non-induced KCNK3 line, FluxOR thallium, triplicate; shares compounds with KCNK3 block; non-induced KCNK3 parental cells; active compounds read low; thallium flux ratio (lower = more inhibition) at 10 µM; 2,400 compounds, 40% hits; AID 651747, 2012;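 active = thallium flux ratio, averaged over three wells, more than 5 SD below the buffer control mean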;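 note: host cells are CHO cells without KCNK3 induction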
Large screens that a line does not name were inactive (follow-up assays come after a bar, where shown).

Cc1ccc(NC(=S)N(CCN2CCOCC2)Cc2cc3cc4c(cc3[nH]c2=O)OCCO4)cc1	KCNK3 block -8.9 | KCNK3 confirm 98 | KCNK3 uninduced inactive
Cc1ccc(N2CCN(c3ncccc3[N+](=O)[O-])CC2)c(C)c1	KCNK3 block -8.8 (no result: KCC2 mod) | KCNK3 confirm 108 | KCNK3 uninduced 0.15
CCC(c1nnnn1CS(=O)(=O)c1ccc(C)cc1)N1CCN(c2nc3ccccc3s2)CC1 (stereo not drawn)	none
Clc1cccc(OCc2nnc(-c3ccccc3Br)o2)c1	KCNK3 block -10.6 (no result: KCC2 mod) | KCNK3 confirm 104.7 | KCNK3 uninduced inactive
CCSc1nnc(NC(=O)c2cc(C)nc3ccccc23)s1	none
Cc1nn2c(NCCCn3ccnc3)cc(C(C)C)nc2c1-c1ccccc1	KCNK3 block -12 | KCNK3 confirm 115 | KCNK3 uninduced 0.14
O=C(Nc1cccc(-c2cn3c(n2)SCC3)c1)c1ccc2c(c1)OCO2	KCNK3 block -11 | KCNK3 confirm 104 | KCNK3 uninduced inactive
CC(C)c1ccc(N)c(S(=O)(=O)O)c1	none
O=S(=O)(NCC(c1ccco1)N1CCc2ccccc2C1)c1ccc(Br)cc1 (stereo not drawn)	KCNK3 block -8.74 (no result: KCC2 mod) | KCNK3 confirm 113.7 | KCNK3 uninduced inactive
Cc1noc(C)c1COc1ccccc1C(=O)NC1CCC(C)CC1 (stereo not drawn)	KCNK3 block -10 (no result: KCC2 mod) | KCNK3 confirm 106 | KCNK3 uninduced inactive
CCCN(CCC)c1nc(C#N)nc(N(CCC)CCC)n1	KCNK3 block -11 | KCNK3 confirm 102 | KCNK3 uninduced inactive
Cc1ccc(OC(=O)c2cccc(S(=O)(=O)N(C)C)c2)c(-n2nc3ccccc3n2)c1	KCNK9 inh -7.08 | KCNK3 confirm 118.3 | KCNK3 uninduced inactive
CC(=O)OCCCNc1cc(Sc2ccc(Cl)cc2)c2nonc2c1[N+](=O)[O-]	none
Cc1ccc(N2C(=O)c3ccccc3C2C(=O)c2ccc(O)cc2O)cc1 (stereo not drawn)	none
CCN(Cc1nc(-c2ccc(OC)c(OC)c2)no1)C(=O)c1ccoc1C	none (no result: KCC2 mod)
COc1cccc(/C=N/n2c(SC)nnc2-c2ccccc2)c1OC	none (no result: KCC2 mod)
Cc1c(C(=O)Nc2cccc([N+](=O)[O-])c2)sc2ncn(CC(=O)N3CCOCC3)c(=O)c12	none (no result: KCC2 mod)
CCn1c2ccccc2c2cc(NC(=O)c3ccc(Br)o3)ccc21	KCNK3 block -11 | KCNK3 confirm 116 | KCNK3 uninduced inactive
CCCCN1CN(S(=O)(=O)c2ccc(OC)cc2)c2nc3ccccc3nc21	KCNK3 block -8.89 (no result: KCC2 mod) | KCNK3 confirm 90.3 | KCNK3 uninduced inactive
N#Cc1cc2c(nc1SCc1ccc(Cl)nc1)CCCCC2	KCNK3 block -11, KCNK9 inh -7 | KCNK3 confirm 116 | KCNK3 uninduced 0.16
COCCN(C(=O)Nc1ccccc1OC)c1nc2ccccc2s1	KCNK3 block -11 (no result: KCC2 mod) | KCNK3 confirm 114 | KCNK3 uninduced inactive
CCc1ccc2[nH]c(=O)c(CN(Cc3ccco3)S(=O)(=O)c3ccc4c(c3)OCCO4)cc2c1	none
O=C(CNC1CCCCC1)Nc1cccc(C(F)(F)F)c1	none (no result: KCC2 mod)
O=[N+]([O-])c1cc(C(F)(F)F)ccc1NCC1CCCO1 (stereo not drawn)	KCNK3 block -9.69 (no result: KCC2 mod) | KCNK3 confirm 70.3 | KCNK3 uninduced inactive
CN(C)C(=O)Nc1ccccc1CC[N+](=O)[O-]	none
COc1cc(NC(=O)c2ccccc2Cl)c2ncccc2c1	KCNK3 block -9.1 (no result: KCC2 mod) | KCNK3 confirm 119 | KCNK3 uninduced 0.15
COc1ccc(-c2csc(NC(=O)Cc3ccccc3F)n2)cc1OC	none (no result: KCC2 mod)
COc1ccccc1N1CCN(C(=O)C(C)CS(=O)(=O)c2ccc3c(c2)NC(=O)CS3)CC1 (stereo not drawn)	none (no result: KCC2 mod)
CC(C)Cn1c(SCc2nc3ccccc3c(=O)[nH]2)nc2ccccc2c1=O	KCNK3 block -10, KCNK9 inh -6.7 | KCNK3 confirm 102 | KCNK3 uninduced inactive
CCOc1ccc(NC(=S)N(CCc2c(C)[nH]c3ccc(C)cc23)Cc2cccnc2)cc1	KCNK3 block -9.9 | KCNK3 confirm 92 | KCNK3 uninduced 0.14
COc1cccc(C(=O)Nc2cccc(NC(=O)c3ccccc3Cl)c2)c1	KCNK3 block -12 (no result: KCC2 mod) | KCNK3 confirm 96 | KCNK3 uninduced inactive
CC(C)(C)c1ccc(OCCn2nc(C(=O)O)c3ccccc3c2=O)cc1	KCNK3 block -9.1 (no result: KCC2 mod) | KCNK3 confirm 112 | KCNK3 uninduced inactive
Fc1cc(F)c(F)c(SCn2cc(Br)cn2)c1F	none (no result: KCC2 mod, KCNQ1 inh, KCNQ1 act, hERG rescue, KCNK9 inh)
CC(=O)Nc1ccc(S(=O)(=O)NCCC(=O)NCCCc2ccccc2)cc1	none (no result: KCC2 mod, KCNQ1 inh, KCNQ1 act, hERG rescue, KCNK9 inh)
Cc1ccc(C(C(=O)NC2CCCC2)N(C(=O)c2csnn2)C2CCCC2)o1 (stereo not drawn)	none (no result: KCC2 mod)
CCc1ccc(NC(=O)Nc2ccsc2C(=O)OC)cc1	KCNK3 block -10.9 (no result: KCC2 mod) | KCNK3 confirm 89.0 | KCNK3 uninduced inactive
COc1ccc(/C=C\C(=O)O[C@@H]2C(O)C(O[C@@H]3OC(C)[C@H](O[C@@H]4OCC(O[C@H]5O[C@H](CO)[C@@H](O)C(O)C5O)C(O)C4O)C(O)C3O)[C@H](OC(=O)[C@]34CCC(C)(C)C[C@@H]3C3=CCC5[C@@]6(C)CC(O)C(O[C@@H]7OC(CO)C(O)[C@H](O)[C@H]7O)[C@@](C)(C(=O)O)C6CC[C@@]5(C)[C@]3(CO)CC4)O[C@H]2C)cc1 (stereo partly drawn)	none (no result: KCC2 mod, KCNQ1 inh, KCNQ1 act, hERG rescue, KCNK9 inh)
Cc1cccc(C(=O)Nc2nnc(S(=O)(=O)N(C)Cc3ccco3)s2)c1	none (no result: KCC2 mod)
N#Cc1nc(COc2ccc(Br)cc2)oc1N1CCCCCC1	KCNK3 block -15 (no result: KCC2 mod) | KCNK3 confirm 82 | KCNK3 uninduced inactive
CSCCC1NC(=O)C(C(C)=NNC(N)=O)=C1O (stereo not drawn)	none (no result: KCC2 mod, KCNQ1 inh, KCNQ1 act, hERG rescue, KCNK9 inh)
O=C(c1cccs1)c1cn(CC(=O)N2CCc3ccccc3C2)c2ccccc12	KCNK3 block -11 | KCNK3 confirm 80 | KCNK3 uninduced inactive
CCCc1nnn(S(=O)(=O)c2ccc([N+](=O)[O-])cc2)c1CCC	none (no result: KCC2 mod, KCNQ1 inh, KCNQ1 act, hERG rescue, KCNK9 inh)
CCOC(=O)CSc1nc2ccccc2c(=O)n1CC1CCCC1	KCNK3 block -11.4 | KCNK3 confirm 116.0 | KCNK3 uninduced 0.146
